# In paper PMC12709667 (Journal of Clinical Pharmacology, 2025):
# Tests used:
# CYP2B6 = target: T1, CYP2B6 (Homo sapiens, UniProt P20813); format: in vitro ADME
# T1 sequence (P20813 1-491): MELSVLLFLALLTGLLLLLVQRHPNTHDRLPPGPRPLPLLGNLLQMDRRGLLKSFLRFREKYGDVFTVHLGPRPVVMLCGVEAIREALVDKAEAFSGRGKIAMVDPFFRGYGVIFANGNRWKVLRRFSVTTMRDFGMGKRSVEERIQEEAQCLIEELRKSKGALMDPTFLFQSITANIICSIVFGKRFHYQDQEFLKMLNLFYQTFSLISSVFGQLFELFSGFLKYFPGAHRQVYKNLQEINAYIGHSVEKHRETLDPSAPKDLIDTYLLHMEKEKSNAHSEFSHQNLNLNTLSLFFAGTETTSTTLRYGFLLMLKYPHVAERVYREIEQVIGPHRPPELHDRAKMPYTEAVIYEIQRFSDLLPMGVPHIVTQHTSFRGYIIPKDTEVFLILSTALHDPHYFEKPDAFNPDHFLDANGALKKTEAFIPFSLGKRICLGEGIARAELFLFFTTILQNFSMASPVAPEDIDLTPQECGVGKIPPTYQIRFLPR
# OATP1B1 = target: T2, OATP1B1 (Homo sapiens, UniProt Q9Y6L6); assay: Transporter substrate assessment; format: in vitro ADME
# T2 sequence (Q9Y6L6 1-691): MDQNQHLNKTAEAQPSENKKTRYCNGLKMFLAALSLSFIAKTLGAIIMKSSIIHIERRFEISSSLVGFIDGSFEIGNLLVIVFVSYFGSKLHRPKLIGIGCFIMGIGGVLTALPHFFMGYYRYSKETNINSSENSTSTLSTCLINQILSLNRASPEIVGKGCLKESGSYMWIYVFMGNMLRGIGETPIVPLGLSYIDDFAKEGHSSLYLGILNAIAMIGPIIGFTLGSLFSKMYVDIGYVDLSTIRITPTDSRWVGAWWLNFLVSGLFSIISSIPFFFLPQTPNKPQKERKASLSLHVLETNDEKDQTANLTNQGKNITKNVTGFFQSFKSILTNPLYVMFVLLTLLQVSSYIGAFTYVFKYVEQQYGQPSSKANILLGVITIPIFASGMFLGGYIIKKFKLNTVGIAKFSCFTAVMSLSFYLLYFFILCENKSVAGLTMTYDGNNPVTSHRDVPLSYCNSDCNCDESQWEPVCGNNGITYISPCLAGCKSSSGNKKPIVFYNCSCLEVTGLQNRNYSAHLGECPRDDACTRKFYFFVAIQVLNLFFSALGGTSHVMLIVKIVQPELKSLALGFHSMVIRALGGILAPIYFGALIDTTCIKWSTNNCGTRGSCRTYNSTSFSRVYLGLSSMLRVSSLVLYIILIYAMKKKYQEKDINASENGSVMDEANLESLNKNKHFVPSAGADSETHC
# 28-day toxicology study = format: in vivo, monkey; details: monkeys
# UGT1A1 = target: T3, UGT1A1 (Homo sapiens, UniProt P22309); assay: Phase 2 enzyme substrate assessment; format: in vitro ADME
# T3 sequence (P22309 26-533): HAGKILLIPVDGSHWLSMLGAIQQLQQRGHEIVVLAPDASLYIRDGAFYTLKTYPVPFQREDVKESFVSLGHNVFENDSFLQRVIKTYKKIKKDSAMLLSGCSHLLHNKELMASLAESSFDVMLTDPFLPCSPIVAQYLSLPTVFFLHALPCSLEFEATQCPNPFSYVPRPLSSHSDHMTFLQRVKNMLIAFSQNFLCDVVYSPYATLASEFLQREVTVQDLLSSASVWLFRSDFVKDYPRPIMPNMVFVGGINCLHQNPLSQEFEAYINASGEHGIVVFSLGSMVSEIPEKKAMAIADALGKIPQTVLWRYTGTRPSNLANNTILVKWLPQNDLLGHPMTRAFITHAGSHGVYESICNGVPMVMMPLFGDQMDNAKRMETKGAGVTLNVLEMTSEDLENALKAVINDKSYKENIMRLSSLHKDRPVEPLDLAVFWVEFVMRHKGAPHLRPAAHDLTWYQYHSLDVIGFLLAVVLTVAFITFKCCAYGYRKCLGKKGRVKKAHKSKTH
# CYP2C19 = CYP2C19 (Homo sapiens, UniProt P33261); assay: DDI victim study with fluvoxamine; format: in vivo; details: with strong CYP2C19 inhibitor fluvoxamine
# CYP3A5 = CYP3A5 (Homo sapiens, UniProt P20815); assay: Cytochrome P450 inhibition; format: in vitro ADME
# [1] = [14C] ADME study in male albino CD1 mice; format: in vivo, mouse
# Summary of the method: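 Male albino CD1 mice received one oral dose of 50 mg/kg (5 MBq/kg) [14C]-labelled test compound. Blood and plasma were counted for total radioactivity. Urine and faeces were collected for excretion balance, and plasma, urine and faeces were used for metabolite profiling.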
# [2] = Animal and human ADME studies, summary of excretion; format: in vivo; details: animal and human ADME studies (Abstract)
# MDR1/P-gp = MDR1/P-gp (Homo sapiens, UniProt P08183); assay: Transporter substrate assessment; format: in vitro ADME
# CYP3A4 = details: miricorilant 400 mg once daily as perpetrator
# [3] = Clinical safety in phase 1 studies; format: in vivo, human
# Summary of the method: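 Healthy adult subjects in phase 1 studies received oral single doses, or once-daily doses for up to 14 days, with placebo controls in some parts. They were housed in the clinical pharmacology unit from at least the day before dosing until ≥24 h after the last dose. Treatment-emergent adverse events were recorded and graded for intensity.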
# [4] = First-in-human study, multiple ascending dose; format: in vivo; details: for half-life: human, plasma, oral
# [5] = repeated once‐daily dosing for up to 14 days
# [6] = single‐dose studies, healthy subjects
# Chain of MDR1/P-gp (P08183 whole entry): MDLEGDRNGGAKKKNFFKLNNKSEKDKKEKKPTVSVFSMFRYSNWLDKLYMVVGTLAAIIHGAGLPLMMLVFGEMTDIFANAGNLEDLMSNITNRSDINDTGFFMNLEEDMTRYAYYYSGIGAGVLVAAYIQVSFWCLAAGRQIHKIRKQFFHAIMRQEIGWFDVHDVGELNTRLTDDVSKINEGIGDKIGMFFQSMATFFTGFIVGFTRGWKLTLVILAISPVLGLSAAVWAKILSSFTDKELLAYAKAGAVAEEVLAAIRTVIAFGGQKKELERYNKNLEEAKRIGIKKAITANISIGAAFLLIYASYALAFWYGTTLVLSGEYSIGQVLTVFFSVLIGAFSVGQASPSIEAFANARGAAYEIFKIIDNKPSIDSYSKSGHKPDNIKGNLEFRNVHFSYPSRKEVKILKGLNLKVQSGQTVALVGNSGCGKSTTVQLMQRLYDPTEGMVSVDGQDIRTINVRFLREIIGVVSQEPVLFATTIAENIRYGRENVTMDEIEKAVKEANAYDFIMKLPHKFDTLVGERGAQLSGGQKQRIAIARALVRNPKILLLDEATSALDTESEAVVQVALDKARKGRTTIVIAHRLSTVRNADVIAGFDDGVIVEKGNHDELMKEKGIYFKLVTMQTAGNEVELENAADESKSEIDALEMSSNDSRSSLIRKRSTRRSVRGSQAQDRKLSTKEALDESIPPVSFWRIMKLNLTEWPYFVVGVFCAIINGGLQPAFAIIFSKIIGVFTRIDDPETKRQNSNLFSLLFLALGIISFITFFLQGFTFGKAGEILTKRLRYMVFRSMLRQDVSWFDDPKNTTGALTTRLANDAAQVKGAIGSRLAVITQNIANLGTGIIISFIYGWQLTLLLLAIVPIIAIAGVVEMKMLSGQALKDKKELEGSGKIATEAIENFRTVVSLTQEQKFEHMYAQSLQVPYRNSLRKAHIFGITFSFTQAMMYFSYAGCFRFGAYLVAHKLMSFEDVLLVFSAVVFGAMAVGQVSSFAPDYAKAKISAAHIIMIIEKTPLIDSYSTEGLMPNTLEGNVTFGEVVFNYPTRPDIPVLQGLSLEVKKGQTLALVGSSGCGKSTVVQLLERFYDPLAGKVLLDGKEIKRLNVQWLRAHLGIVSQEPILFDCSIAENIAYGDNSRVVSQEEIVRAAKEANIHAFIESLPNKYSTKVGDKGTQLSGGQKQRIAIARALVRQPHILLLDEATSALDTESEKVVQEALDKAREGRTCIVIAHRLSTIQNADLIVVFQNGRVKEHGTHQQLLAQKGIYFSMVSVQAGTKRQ
# Chain of CYP3A5 (P20815 whole entry): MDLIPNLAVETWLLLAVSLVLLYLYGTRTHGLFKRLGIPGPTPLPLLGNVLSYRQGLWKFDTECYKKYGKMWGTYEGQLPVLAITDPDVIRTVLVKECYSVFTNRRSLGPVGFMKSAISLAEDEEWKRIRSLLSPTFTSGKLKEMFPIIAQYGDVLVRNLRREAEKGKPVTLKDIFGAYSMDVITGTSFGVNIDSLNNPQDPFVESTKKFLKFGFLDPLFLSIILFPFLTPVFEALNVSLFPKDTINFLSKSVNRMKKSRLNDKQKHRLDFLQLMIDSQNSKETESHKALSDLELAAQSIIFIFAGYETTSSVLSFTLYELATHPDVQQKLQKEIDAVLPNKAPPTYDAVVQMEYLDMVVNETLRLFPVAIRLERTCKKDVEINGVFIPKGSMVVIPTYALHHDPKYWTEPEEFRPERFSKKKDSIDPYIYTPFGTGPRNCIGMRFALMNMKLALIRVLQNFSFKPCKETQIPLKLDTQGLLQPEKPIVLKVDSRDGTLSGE
# Chain of CYP2C19 (P33261 whole entry): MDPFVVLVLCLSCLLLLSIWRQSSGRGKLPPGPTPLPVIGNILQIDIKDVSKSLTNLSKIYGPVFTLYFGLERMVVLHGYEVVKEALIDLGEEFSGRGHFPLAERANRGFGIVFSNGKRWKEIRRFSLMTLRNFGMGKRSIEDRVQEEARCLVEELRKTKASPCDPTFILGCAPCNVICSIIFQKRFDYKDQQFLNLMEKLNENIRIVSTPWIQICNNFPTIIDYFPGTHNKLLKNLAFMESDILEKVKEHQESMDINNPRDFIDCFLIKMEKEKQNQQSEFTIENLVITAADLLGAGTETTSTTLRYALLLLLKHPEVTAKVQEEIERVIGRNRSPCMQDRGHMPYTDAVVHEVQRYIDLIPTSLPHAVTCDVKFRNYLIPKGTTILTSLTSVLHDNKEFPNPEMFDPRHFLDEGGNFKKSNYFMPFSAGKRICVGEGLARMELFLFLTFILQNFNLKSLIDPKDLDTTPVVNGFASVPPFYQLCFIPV
structure (smiles),measurement,setting,value
O=c1[nH]c(=O)c(Cc2cccc(C(F)(F)F)c2)c([C@H]2CC[C@H](c3ccccc3)CC2)[nH]1 [miricorilant],inhibition of CYP2B6,CYP2B6,No inhibition
same,Substrate of OATP1B1,OATP1B1,not a substrate
same,adverse effects in 28‐day toxicology study,28-day toxicology study,No adverse effects
same,Substrate of UGT1A1,UGT1A1,not a substrate
same,clinical sensitivity as substrate of CYP2C19,CYP2C19,moderately sensitive substrate
same,inhibition of CYP3A5,CYP3A5,No inhibition
same,recovery of radioactivity,[1]; by 24 h postdose,quantitative recovery
same,elimination of radioactivity in urine,[1]; single oral 50 mg/kg,0.13% ± 0.04%
same,fecal elimination of radioactivity,[1]; single oral 50 mg/kg,98.7% ± 2.48%
same,share of total radioactivity in plasma,[1]; single oral 50 mg/kg,69%
same,total radioactivity recovered in urine,[2],< 5%
same,Substrate of MDR1/P-gp,MDR1/P-gp,not a substrate
same,clinical inhibition of CYP3A4,CYP3A4,does not inhibit
same,overall safety and tolerability,[3]; phase 1 studies,safe and well‐tolerated
same,intensity of TEAEs,[3]; [5],mild or moderate
same,most commonly reported TEAE,[3]; [5],headache
same,deaths or serious adverse events,[3]; repeated‐dose studies,no deaths or treatment‐emergent serious adverse events
same,discontinuation due to TEAEs,[3]; [6],No subjects
same,intensity of TEAEs,[3]; [6],mild or moderate
same,most commonly reported TEAE,[3]; [6],headache
same,average increase in Cmax and AUC0‐last per doubling of the dose,"[4]; 150, 450, 900 mg once daily, day 1",1.92 fold
same,half-life,[4],~20 h
same,half-life,[4]; 150 mg,21.6 h
same,half-life,[4]; 450 mg,21.2 h
same,half-life,[4]; 900 mg,19.4 h
same,accumulation ratio for Cmax,[4]; repeated daily dosing (Discussion/Conclusions),≈ 1.5 fold
